The values that follow come from ChEMBL document CHEMBL1212734, “In vitro pharmacodynamics of levofloxacin and other aerosolized antibiotics under multiple conditions relevant to chronic pulmonary infection in cystic fibrosis” (2010).

Holding throughout (type): functional
Test [1] relates to Pseudomonas aeruginosa. Description: Antibacterial activity against Pseudomonas aeruginosa by broth dilution method. A digest of the protocol:
(§1)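 Broth microdilution MIC per CLSI reference method; twofold serial dilutions in cation-adjusted Mueller-Hinton broth. […] Endpoint read by OD600 and confirmed visually.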

In test [2] the test system is Burkholderia cepacia. The test is described as follows: Antibacterial activity against Burkholderia cepacia clinical isolates by broth dilution method.
Test [3] has as its system Stenotrophomonas maltophilia. Description: Antibacterial activity against Stenotrophomonas maltophilia by broth dilution method.
Test [4] has as its system Achromobacter xylosoxidans. The test is described as follows: Antibacterial activity against Alcaligenes xylosoxidans by broth dilution method.
The test system of test [5] is Staphylococcus aureus. Description: Antibacterial activity against methicillin-resistant Staphylococcus aureus by broth dilution method. In a few lines: as §1
Test [6] deals with Staphylococcus aureus. Description: Antibacterial activity against methicillin-sensitive Staphylococcus aureus by broth dilution method.
The subject of test [7] is Pseudomonas aeruginosa. The test is described as follows: Antibacterial activity against Pseudomonas aeruginosa PA1054 assessed as inhibition of biofilm formation by microtiter plate reader assay. In a few lines: (§2)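 Biofilms of cystic fibrosis P. aeruginosa isolates were grown and tested by a previously described method. The endpoint was the biofilm inhibitory concentration, the drug level that prevents biofilm cell growth, compared against planktonic broth-microdilution MICs.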

Test [8] deals with Pseudomonas aeruginosa. The test is described as follows: Antibacterial activity against Pseudomonas aeruginosa PA1042 assessed as inhibition of biofilm formation by microtiter plate reader assay. In a few lines:
as §2

For test [9], the system named is Pseudomonas aeruginosa. The test is described as follows: Antibacterial activity against Pseudomonas aeruginosa PA5063 assessed as inhibition of biofilm formation by microtiter plate reader assay. A digest of the protocol:
as §2

Test [10] deals with Pseudomonas aeruginosa. Description: Antibacterial activity against Pseudomonas aeruginosa PA1054 by broth dilution method. In a few lines:
as §1

In test [11] the test system is Pseudomonas aeruginosa. Description: Antibacterial activity against Pseudomonas aeruginosa PA1042 by broth dilution method. In a few lines: as §1
Test [12] concerns Pseudomonas aeruginosa. The test is described as follows: Antibacterial activity against Pseudomonas aeruginosa PA5063 by broth dilution method. A digest of the protocol: as §1
Test [13] deals with Pseudomonas aeruginosa. Description: Antibacterial activity against Pseudomonas aeruginosa ATCC 27853 by broth dilution method. A digest of the protocol: as §1
Test [14] concerns Pseudomonas aeruginosa. Description: Antibacterial activity against Pseudomonas aeruginosa PA5043 by broth dilution method. A digest of the protocol:
as §1

For test [15], the system named is Pseudomonas aeruginosa. Description: Antibacterial activity against Pseudomonas aeruginosa PA5043 assessed as inhibition of biofilm formation by microtiter plate reader assay. In a few lines:
as §2

Test [16] has as its system Pseudomonas aeruginosa. Description: Antibacterial activity against Pseudomonas aeruginosa ATCC 27853 assessed as inhibition of biofilm formation by microtiter plate reader assay.

SMILES strings stand for the structures. Converted amounts (≈) assume the structure as drawn.

With `NCC[C@H](O)C(=O)N[C@@H]1C[C@H](N)[C@@H](O[C@H]2O[C@H](CN)[C@@H](O)[C@H](O)[C@H]2O)[C@H](O)[C@H]1O[C@H]1O[C@H](CO)[C@@H](O)[C@H](N)[C@H]1O` [AMIKACIN], the MIC50 in test [1] was 16 µg/mL (≈ 27.3 µM); in test [2], 128 µg/mL (≈ 219 µM); in test [3], 128 µg/mL (≈ 219 µM); in test [4], greater than 128 µg/mL; in [5], 8 µg/mL (≈ 13.7 µM); in test [6] it was 1 µg/mL (≈ 1.71 µM). In addition, the MIC90 was greater than 128 µg/mL in test [1]; greater than 128 µg/mL in test [2]; greater than 128 µg/mL in test [3]; greater than 128 µg/mL in [4]; 16 µg/mL (≈ 27.3 µM) in test [5]; 4 µg/mL (≈ 6.83 µM) in test [6]. The BBC was found to be 4 µg/mL in test [7]; 8 µg/mL in test [8]; 16 µg/mL in test [9]; 64 µg/mL in [15]; 8 µg/mL in [16]. The MIC in test [7] (Pseudomonas aeruginosa, PA1054) worked out at 1 µg/mL (≈ 1.71 µM); in test [10], 1 µg/mL (≈ 1.71 µM); in test [11], 4 µg/mL (≈ 6.83 µM); in test [12] it was 2 µg/mL (≈ 3.42 µM); in test [13], 2 µg/mL (≈ 3.42 µM); in test [14], 64 µg/mL (≈ 109 µM).
As for `O=C(O)c1cn(C2CC2)c2cc(N3CCNCC3)c(F)cc2c1=O` [CIPROFLOXACIN], the MIC50 amounted to 1 µg/mL (≈ 3.02 µM) in [1]; 4 µg/mL (≈ 12.1 µM) in test [3]; 4 µg/mL (≈ 12.1 µM) in [4]; 16 µg/mL (≈ 48.3 µM) in test [5]; 0.125 µg/mL (≈ 0.377 µM) in [6]. The MIC90 is 8 µg/mL (≈ 24.1 µM) in test [1]; 16 µg/mL (≈ 48.3 µM) in [3]; 16 µg/mL (≈ 48.3 µM) in test [4]; greater than 32 µg/mL in test [5]; 0.5 µg/mL (≈ 1.51 µM) in [6].
